NOD2 RIPK2 PPI = inhibitors of human NOD2-RIPK2 interaction. AID 624267. 360,000 compounds, 0.38% hits. CHO BLA complementation NOD2-RIPK2, CCF4 ratio. O43353. inhibition, % at 4.98 µM; in the data active means inhibition above about 21%;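 further: 0% = vehicle only and 100% = reference blocker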
TLR4-MyD88 BLA = TLR4-MyD88 interaction inhibition in cells. 200,000 compounds, 0.18% hits. inhibition, % at 8.4 µM. O00206+Q99836. HeLa CL3-4 TLR4/MyD88 BLA complementation, FRET ratio; in the data active means inhibition above about 25%;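 further: 0% = vehicle and 100% = reference inhibitor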
XBP1 UPR activ = adaptive UPR (XBP1) activation | CHO-XBP1 luciferase reporter, IRE1-XBP1 UPR activation, luminescence; percent of tunicamycin response, DMSO as zero | AID 463104 | 330,000 compounds, 0.33% hits | activation, % at 20 µM;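 active means versus positive control, 20 µM dose yields 30% or more activation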;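 further: 100% = tunicamycin at 10 µg/mL and 0% = DMSO only wells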
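Test system: CHO-XBP1 luciferase reporter cells | Buffer or medium: Serum-containing F12 medium, 10% FBS | Schedule: 6 h compound exposure at 37 °C, 5% CO2 | Detection: Steady-Glo luciferase glow luminescence, 10 min after reagent addition | Read-out basis: Activation, % of tunicamycin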
TLR9-MyD88 block = inhibitors of human TLR9-MyD88 binding. Q9NR96+Q99836. CHO BLA complementation TLR9-MyD88, CCF4 FRET ratio. inhibition, % at 4.98 µM. 340,000 compounds, 0.21% hits. AID 504734;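 active means inhibition above the mean over all tested compounds plus 3 SD, cut at about 21% in these data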;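 further: 0% = DMSO only wells and 100% = clavulanate BLA inhibitor control wells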
UPR CHOP act = apoptotic UPR (CHOP) activation | 330,000 compounds, 0.34% hits | AID 449763 | activation, % at 10 µM | CHO-CHOP luciferase reporter, luminescence; percent of tunicamycin response over DMSO baseline;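 active means at 10 µM dose, activation of 40% or more, normalized to positive control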;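 further: 100% = tunicamycin at 10 µg/mL and 0% = DMSO alone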
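Test system: CHO-CHOP cells, stable luciferase reporter of PERK-eIF2a-CHOP signalling | Quantity: 500 CHO-CHOP cells per well | Buffer or medium: F12 plus 10% serum | Compound dosing: 10 µM single point, 0.5% DMSO | Schedule: 6 h compound treatment, 37 °C | Signal: Luciferase luminescence | Control set: Tunicamycin high control, DMSO low control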
CHOP inh = inhibitors of CHOP induction in ER stress response | CHO-K1 CHOP-promoter luciferase, tunicamycin-induced, 15-18 h | inhibition, % at 10 µM | 220,000 compounds, 3.8% hits;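 active means compounds that reduced the stress-induced luciferase reporter signal by more than about 70% of percent inhibition, limit read from the data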;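 further: 0% = tunicamycin plus vehicle and 100% = wells without tunicamycin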
Numbers without * were called inactive; nt = not tested or not shown; ! = not confirmed by another sample. This excerpt belongs to a sample that is enriched for hits.

SMILES	NOD2 RIPK2 PPI	TLR4-MyD88 BLA	XBP1 UPR activ	TLR9-MyD88 block	UPR CHOP act	CHOP inh
C/C(=N\NC(=O)Nc1ccccc1)c1ccc2ccccc2c1	-4	-9	0	-5	-3	80*
CSc1ccccc1NC(=O)Nc1cccc(Cl)c1Cl	-7	1	10	-2	2	88*
FC(F)(F)c1cccc(Cc2noc(CN3CCCCC3c3ccccn3)n2)c1 (configuration not stated)	-7	7	-1	13	-1	74*
COc1ccc(-c2onc(C)c2-c2ccc(C(=O)OC(C)C)o2)c(O)c1	-5	-2	-2	-1	-1	82*
O=C(O)C(Cc1ccccc1)N1C(=O)/C(=C/c2cccc3ccccc23)SC1=S (configuration not stated)	nt	-3	nt	nt	nt	106*
COc1ccc(Cl)cc1C(=O)NNC(=O)CCNC(=O)c1ccccc1	5	nt	nt	-6	nt	nt
CCn1c(-c2cc(-c3ccc(C)c(C)c3)nc3ccccc23)n[nH]c1=S	nt	-10	1	nt	1	76*
C[C@@H]1CN([C@@H](C)CO)S(=O)(=O)c2ccc(Br)cc2O[C@H]1CN(C)C(=O)C1CCC1	-4	nt	nt	-13	nt	nt
COc1ccc(-c2c(C#N)c(N)nc(Sc3ccc(Cl)cc3)c2C#N)cc1	-9	nt	4	2	-2	74*
CCC(=O)N1CCN(c2ccccc2NC(=O)COc2cc(C)ccc2C(C)C)CC1	3	0	-1	-15	3	77*
CCOC(=O)c1sc(Nc2ccc(F)cc2)nc1C	-2	4	5	7	3	-29
COc1cc(/C=C(\C#N)C(N)=O)ccc1OS(=O)(=O)c1ccc(C)cc1	6	-6	0	1	1	-34
COC(=O)c1sccc1NC(=O)C1CC2CCC1C2 (configuration not stated)	8	3	0	-1	-1	94*
CCCCN(C(C)=O)C1CC(=O)N(c2ccc(OCCC)cc2)C1=O (configuration not stated)	-12	nt	-2	-3	-2	26
Cn1cc(C2=C(c3ccc(Cl)cc3Cl)C(=O)NC2=O)c2ccccc21	-7	nt	-4	-2	3	86*
Cc1cc(N2C3CCC2CC(O)(c2ccc(F)cc2)C3)nc(-c2ccccc2)n1 (configuration not stated)	-2	9	-1	5	1	72*
Cc1cccc(NC(=O)N2CCC(c3nc4ccccc4o3)CC2)c1	3	12	-2	-3	0	38
O=C(NCc1cccc(C(F)(F)F)c1)c1[nH]c(C(F)(F)F)nc1-c1ccccc1	-19	nt	nt	nt	nt	nt
CN(C)c1ccc(-c2ccnc3c2CC(C)(C(=O)NCC2CCOCC2)O3)cc1 (configuration not stated)	4	nt	nt	nt	nt	nt
N#Cc1cc2c(nc1SC1CC(=O)N(c3ccccc3)C1=O)CCC2 (configuration not stated)	3	7	nt	-5	nt	84*
COc1cc2nc(-c3ccccc3)nc(N3CCCC3)c2cc1OC	nt	-7	nt	nt	nt	82*
CCOC(=O)c1c(C)nc(C)c(C(=O)OCC)c1-c1ccc(OC)cc1	-6	-1	-3	-11	-1	-13
Cc1ccc(N(CC(=O)Nc2cc(Cl)ccc2Oc2ccccc2)S(C)(=O)=O)c(C)c1	1	-14	-6	-3	-2	-2
CCc1nc2c(OCc3ccccc3C(=O)OC)cccn2c1N(C)C(=O)c1cccs1	8	nt	nt	nt	nt	nt
Cc1nc2nc(C(F)(F)F)[nH]c2nc1C	12	nt	nt	-1	nt	nt
SMILES	NOD2 RIPK2 PPI	TLR4-MyD88 BLA	XBP1 UPR activ	TLR9-MyD88 block	UPR CHOP act	CHOP inh
Cc1ccc(S(=O)(=O)Nc2ccccc2C(=O)Nc2nc(-c3ccc(F)cc3)cs2)cc1	1	12	4	9	16	67
COc1cc(-c2nc(-c3ccc(NC(=O)c4ccc(Br)o4)cc3)no2)cc(OC)c1OC	-5	0	7	-6	4	-2
Oc1ccc(-c2cn3ccccc3n2)cc1	2	nt	2	-3	4	2
CC(=O)NS(=O)(=O)c1ccc(NC(=S)NC(=O)C2CCC2)cc1	3	nt	-3	6	0	nt
O=[N+]([O-])/C=C/c1cn(Cc2ccc(F)cc2)c2ccccc12	2	-10	-3	13	9	93*
COC(=O)N/N=C/c1cc(Cl)cc(Cl)c1OCc1ccccc1	-6	3	-2	-39	3	74*
COc1ccc(/C=N/Nc2ccc([N+](=O)[O-])cc2S(=O)(=O)N2CCN(C)CC2)cc1	5	-8	3	10	3	71*
C=CC(N)CCC(=O)O (configuration not stated)	nt	nt	nt	nt	nt	91*
CN(C)c1ccnc2c[cH-]cc12.[Fe].c1ccc(-[c-]2[c-](-c3ccccc3)[c-](-c3ccccc3)[c-](-c3ccccc3)[c-]2-c2ccccc2)cc1 (configuration not stated)	0	nt	3	1	11	88*!
CN(C)c1ccc(NC(=S)Nc2ccc3c(c2)c(=O)n(C)n3-c2ccc(C(C)(C)C)cc2)cc1	10	nt	nt	nt	nt	nt
O=C(Nc1cccc(O)c1)c1cccc(C(=O)Nc2cccc(O)c2)c1	-14	nt	-5	-1	0	nt
Cc1cc(NC(=O)CSc2nc(C(C)C)nc3sc(C)c(C)c23)no1	-12	5	10	-6	0	85*
CC1CCc2c(sc(NC(=O)CSc3ncn[nH]3)c2C#N)C1 (configuration not stated)	-2	nt	-9	8	-8	85*
Cc1cccc(NC(=O)c2nc[nH]c2C(=O)N[C@@H](C)C(=O)OC(C)(C)C)c1	-5	nt	-5	6	2	86*
COc1cc(/C=C2\SC(c3ccc(C)cc3)=NC2=O)ccc1O	-3	4	-3	4	-6	86*
c1cc(-c2ccc(N3CCOCC3)cc2)n2ccnc2c1	1	nt	nt	nt	nt	nt
Cc1ccc2c(c1)N(CCC(=O)NCc1cccs1)C(=O)C(C)O2 (configuration not stated)	0	-3	-2	-3	1	74*
O=C(C(=O)c1cc(Br)ccc1O)c1cc(Br)ccc1O	-7	nt	nt	-4	nt	nt
CC(C)c1ccc(S(=O)(=O)/N=C2/C=C(Sc3ncn[nH]3)C(=O)c3ccccc32)cc1	2	-10	nt	10	nt	81*
O=c1cc(O)c2c(=O)n(C3CCCCC3)c3ccccc3c2o1	1	5	7	-4	0	72*

Screening results: PubChem BioAssay, several laboratories
